Source: ChEMBL document CHEMBL4725355, “Design, Synthesis, and Preclinical Evaluation of 3-Methyl-6-(5-thiophenyl)-1,3-dihydro-imidazo[4,5-b]pyridin-2-ones as Selective GluN2B Negative Allosteric Modulators for the Treatment of Mood Disorders” (J Med Chem, 2020)

Columns and labels:
[1] = AUC (0 to 24 hrs) in Sprague-Dawley rat at 250 mg/kg, po administered via gavage after 24 hrs using HPMC formulation by LC-MS/MS analysis; format: ADME, organism-based; design: route oral, dose 250 mg/kg, time <=24; settings: in vivo
Procedure, shortened: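 Single oral gavage dose to male Sprague Dawley rats, 3 per dose level. Vehicles were a standard suspension in 5% HPMC (125, 250, 500 or 1000 mg/kg) or a nanosuspension (API:polymer 4:1), with stock diluted in vehicle on the day of dosing (100, 250 or 500 mg/kg). Blood was sampled at time points from 0.5 to 24 h.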

[2] = Ratio of Cmax in Sprague-Dawley rat at 500 mg/kg, po administered via gavage after 24 hrs using nanosuspension formulation by LC-MS/MS analysis to EC70 for ex vivo receptor occupancy at GluN2B in po dosed Sprague-Dawley rat assessed as 3-[3H] 1-(azetidin-1-yl)-2-[6-(4-fluoro-3-methyl-phenyl)pyrrolo[3,2-b]pyridin-1-yl]-ethanone labelling; format: ADME, organism-based
[3] = Cmax in dog at 0.5 mg/kg, po by LC-MS/MS analysis; format: ADME, organism-based, Canis lupus familiaris; design: route oral, dose 0.5 mg/kg; settings: in vivo

AUC(0-t) [1]: 19700 ng·h/mL
Ratio [2]: 26
Cmax [3]: 351 ng/mL
SMILES: Cn1c(=O)n(CC(=O)N2CCC2)c2cc(-c3ccc(C(F)(F)F)s3)cnc21
